Experimental data from PubChem BioAssay AID1296 (Columbia University Molecular Screening Center, 2008).
Screen size: about 130,000 compounds; about 1,000 (0.77%) were called active. Inconclusive results (about 1%) are left out.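 Rule for the calls: active = activation at 2 µM above a set limit, confirmed on inspection of the cell images; inconclusive = above the set limit but not confirmed on image inspection; inactive = the rest.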 For the sample, actives were picked, then their nearest neighbours and some compounds at random.

assay: activators of insulin promoter-driven GFP, primary screen, imaging, TRM-6 cells, eGFP reporter, cell count (AID 1296); conditions: at 2 µM; activation: stronger effect = higher value, plate-scaled: unstimulated 0, stimulated control 100; normalized cell count: measured here: cell count (toxicity);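 for activation: share of cells whose green reporter signal exceeds an intensity cutoff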;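 for normalized cell count: cells counted after 48 h compound exposure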
Method in brief: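 Test system: human fetal islet-derived TRM-6 cells with tamoxifen-inducible insulin promoter–eGFP reporter; schedule: overnight tamoxifen, then two-day compound incubation at 37 °C; measured by: high-content imaging of fixed cells with Hoechst nuclear stain; evaluation: percent cells above green-intensity threshold, converted to percent activation versus plate controls; control set: stimulated and unstimulated wells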

| SMILES | activation | normalized cell count [%] |
| --- | --- | --- |
| Cc1cccc2cc(CN(Cc3cccs3)C(=S)NCc3ccco3)c(=O)[nH]c12 | -7.94% (inactive) | 94.8 |
| N#C/C(=C/c1ccc(N2CCCCC2)o1)C(=O)NCCc1c[nH]c2ccccc12 | 257% (active) | 92.9 |
| CC(C)NC(=O)C(=O)N/N=C/c1ccco1 | 0% (inactive) | 130 |
| O=C(Nc1ccncc1)c1cc2ccccc2o1 | 342% (inactive) | 93.3 |
| Cc1ccccc1OCC(=O)NCC(=O)OCC(=O)c1ccc2ccccc2c1 | -2.78% (inactive) | 105 |
| Cc1ccc(C(C)(C)C)c(OCCCCN2CCCC2)c1 | -1.96% (inactive) | 97.2 |
| CCn1c(Cc2cccs2)nnc1SCC(=O)c1ccc(C)cc1 | 433% (active) | 93.9 |
| O=Cc1cn(Cc2ccccc2)nc1-c1cccnc1 | 2.44% (inactive) | 212 |
| O=C(CSc1nc2ccccc2o1)N1c2ccccc2Sc2ccc(Cl)cc21 | -4.44% (inactive) | 77.2 |
| c1ccc(CC2CCN(c3nc4ccccc4n4cnnc34)CC2)cc1 | -7.14% (inactive) | 111 |
| CC(CNC(=O)c1ccc(N)cc1)NC(=O)c1ccc(N)cc1 (centres undefined) | 2.33% (inactive) | 108 |
| Cc1ccc(S(=O)(=O)c2ccc(Cl)cc2)cc1S(=O)(=O)NC(C(=O)O)C(C)C (centres undefined) | 3.85% (inactive) | 127 |
| COc1ccc(CC(=O)Nc2ccc(-c3nnc(-c4ccccc4)o3)cc2)cc1 | 6.45% (inactive) | 115 |
| COc1cccc(OC)c1C(=O)Nc1ccc(Cc2ccncc2)cc1 | 6.67% (inactive) | 107 |
| O=C(COC(=O)c1cc(S(=O)(=O)N2CCCCC2)ccc1Cl)NCc1ccco1 | -5.56% (inactive) | 260 |
| COc1cc(NC(=S)NCCSc2ccc(C)cc2)cc(OC)c1 | -3.12% (inactive) | 116 |
| Cc1nn(-c2ccccc2)c(C)c1NC(=O)COc1ccc(Cl)cc1Cl | 3.7% (inactive) | 120 |
| O=C(Nc1ccccc1C(=O)NCCCn1ccnc1)c1ccc(Cl)cc1Cl | 289% (inactive) | 61.3 |
| O=C(Nc1ccccc1N1CCCCC1)c1cccc(F)c1 | 5.71% (inactive) | 92.9 |

| SMILES | activation | normalized cell count [%] |
| --- | --- | --- |
| COC(=O)c1ccc(C(=O)OC)c(NC(=S)N2CCN(c3ccc(F)cc3)CC2)c1 | 403% (active) | 89.4 |
| Cc1cc(=O)oc(C)c1C(=O)N1CCCCC1 | 5.26% (inactive) | 82.9 |
| O=C(CSc1nnc(Cn2cnc3ccccc32)o1)c1ccccc1 | 0% (inactive) | 112 |
| CS(=O)(=O)N(Cc1ccccc1)c1ccc(C(=O)NN=C2CCCCCC2)cc1 | -6.9% (inactive) | 150 |
| CCN(CC)S(=O)(=O)c1cc(C(=O)Nc2ccccn2)ccc1C | 309% (inactive) | 42.6 |
| OC1CSc2nc3ccccc3n2C1 (centres undefined) | 0% (inactive) | 81.8 |
| COc1ccc(OC(C)C(=O)Nc2cccnc2)cc1 (centres undefined) | -8.57% (inactive) | 50 |
| CCC(C)(C(=O)NC1CCCCC1)N(C)C(=O)c1ccc2c(c1)OCO2 (centres undefined) | 8.57% (inactive) | 95.1 |
| O=C(NC1CC1)c1cccc(Br)c1 | -3.12% (inactive) | 91.1 |
| CCS(=O)(=O)c1ccc2oc(SCC(=O)N3c4ccccc4CC3C)nc2c1 (centres undefined) | 457% (active) | 101 |
| Cc1ccccc1OCCOc1ccc([N+](=O)[O-])cc1/C=N/n1cnnc1 | 107% (inactive) | 5.92 |
| O=C(NNc1ncnc2c1cnn2-c1ccccc1)c1ccco1 | 500% (active) | 142 |
| COc1ccc(-n2nc3c(c2NC(=O)c2ccc(N4C(=O)CCC4=O)cc2)CSC3)cc1 | -5.88% (inactive) | 73.5 |
| CC(C)(C)N1CC(c2nc3ccccc3n2Cc2ccc(F)cc2)CC1=O (centres undefined) | 80% (active) | 127 |
| COc1ccc(-c2nc(-c3ccccc3)no2)c(OC)c1 | 0% (inactive) | 103 |
| Cc1cccc(-n2cc(CN3CCN(C(=O)c4ncn[nH]4)CC3)c(-c3cccc(F)c3)n2)c1 | 0% (inactive) | 108 |
| Cc1ccc(N/N=C2\COC(C)(C)CC2=O)cc1 | 7.14% (inactive) | 67.8 |
| CN1CCC(OC(=O)COc2ccc(Cl)cc2Cl)CC1 | 453% (active) | 63.1 |
| Cc1ccc(-n2ncc3c(Nc4cccc(C(=O)O)c4)ncnc32)cc1 | 6.67% (inactive) | 45 |

| SMILES | activation | normalized cell count [%] |
| --- | --- | --- |
| O=C(Nc1ccccc1)OCc1cn(-c2ccc(Cl)cc2)nn1 | 6.06% (inactive) | 118 |
| CCN(CC)CC1(O)CCN(C(=O)c2ccc(Cl)c(Cl)c2)CC1 | 275% (active) | 33.3 |
| Cc1cccc(C(=O)N2CCCN(C(=O)c3cccc(C)c3)CC2)c1 | 3.23% (inactive) | 110 |
| COc1ccc(N2CCN(C(=O)c3ccc4c(Cl)c5c(nc4c3)CCCC5)CC2)cc1 | 0% (inactive) | 94.9 |
| O=C(NCc1ccco1)c1nn2cccnc2c1Cl | 0% (inactive) | 126 |
| O=C1C(Cl)=C(N2CCOCC2)C(=O)N1c1ccccc1 | 0% (inactive) | 129 |
| Cc1onc(C(=O)NN)c1C(=O)N1CCN(C(c2ccccc2)c2ccccc2)CC1 | -81.8% (inactive) | 29.3 |
| O=C(CSc1nnc(-c2c[nH]c3ccccc23)o1)c1ccccc1 | 0% (inactive) | 133 |
| COC(=O)c1cc(OC)c(OC)cc1NC(=O)CSc1ccc(C)cc1 | 3.33% (inactive) | 108 |
| Cc1ccc(/C=N/NC(=O)Cn2ccc(C(F)(F)F)n2)o1 | 8.33% (inactive) | 128 |
| CCn1c(SCC(=O)Nc2nccs2)nnc1-c1ccco1 | 0% (inactive) | 131 |
| Cc1cc(C)cc(NC(=O)CSc2ccccc2)c1 | 525% (active) | 53.5 |
| CC(C)CCNC(=O)CC1C(=O)N(Cc2ccccc2)C(C)c2nc3ccccc3n21 (centres undefined) | 127% (inactive) | 118 |
| COc1ccc(C(=O)CSc2n[nH]c(N)n2)cc1 | 7.41% (inactive) | 116 |
| CCNc1nc(NC(C)C)nc(N2CC(=O)N(CC(=O)OCC)C2=N)n1 | 344% (active) | 69.4 |
| O=C(Cc1coc2ccc3ccccc3c12)NCc1cccs1 | -2.94% (inactive) | 153 |
| COc1ccc(CS(=O)/C(Cl)=C(/Cl)C(=O)Nc2ccc(OC)nc2)cc1 (centres undefined) | 669% (active) | 10.6 |
| Cc1cc(C)c2c(n1)nn1c(N3CCN(c4cccc(Cl)c4)CC3)cc(C)nc21 | 141% (inactive) | 99.8 |
| COC(=O)c1[nH]c2ccccc2c1NC(=O)CN1CCCc2ccccc21 | 209% (active) | 75.4 |
